Source: PubChem (Johns Hopkins Ion Channel Center)
Hits are enriched below; roughly 2.3% of the tested compounds scored in any of these assays.
TRPC6 activator = activates the mouse TRPC6 cation channel. HEK293-TRPC6 membrane potential dye fluorescence; hits give high values. Q61143. B-score at 10 µM. actives 0.13% (n = 310,000);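 active = B-score of the integrated fluorescence ratio above library mean plus 3 SD, and starting fluorescence ratio within library mean plus 5 SD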;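 also: higher score means more depolarization so channel activation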
TRPC4 block = blocks the mouse TRPC4 cation channel | B-score at 10 µM | AID 2247 | HEK293 TRPC4beta/mu-opioid, DAMGO-evoked Fluo4 calcium flux; hits give low values | Q9QUQ5 | actives 0.39% (n = 300,000);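 active = B-score over 3 SD under the library average, no early fluorescence shift, positive overall ratio signal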
Target sequence (Q9QUQ5 whole entry, looked up): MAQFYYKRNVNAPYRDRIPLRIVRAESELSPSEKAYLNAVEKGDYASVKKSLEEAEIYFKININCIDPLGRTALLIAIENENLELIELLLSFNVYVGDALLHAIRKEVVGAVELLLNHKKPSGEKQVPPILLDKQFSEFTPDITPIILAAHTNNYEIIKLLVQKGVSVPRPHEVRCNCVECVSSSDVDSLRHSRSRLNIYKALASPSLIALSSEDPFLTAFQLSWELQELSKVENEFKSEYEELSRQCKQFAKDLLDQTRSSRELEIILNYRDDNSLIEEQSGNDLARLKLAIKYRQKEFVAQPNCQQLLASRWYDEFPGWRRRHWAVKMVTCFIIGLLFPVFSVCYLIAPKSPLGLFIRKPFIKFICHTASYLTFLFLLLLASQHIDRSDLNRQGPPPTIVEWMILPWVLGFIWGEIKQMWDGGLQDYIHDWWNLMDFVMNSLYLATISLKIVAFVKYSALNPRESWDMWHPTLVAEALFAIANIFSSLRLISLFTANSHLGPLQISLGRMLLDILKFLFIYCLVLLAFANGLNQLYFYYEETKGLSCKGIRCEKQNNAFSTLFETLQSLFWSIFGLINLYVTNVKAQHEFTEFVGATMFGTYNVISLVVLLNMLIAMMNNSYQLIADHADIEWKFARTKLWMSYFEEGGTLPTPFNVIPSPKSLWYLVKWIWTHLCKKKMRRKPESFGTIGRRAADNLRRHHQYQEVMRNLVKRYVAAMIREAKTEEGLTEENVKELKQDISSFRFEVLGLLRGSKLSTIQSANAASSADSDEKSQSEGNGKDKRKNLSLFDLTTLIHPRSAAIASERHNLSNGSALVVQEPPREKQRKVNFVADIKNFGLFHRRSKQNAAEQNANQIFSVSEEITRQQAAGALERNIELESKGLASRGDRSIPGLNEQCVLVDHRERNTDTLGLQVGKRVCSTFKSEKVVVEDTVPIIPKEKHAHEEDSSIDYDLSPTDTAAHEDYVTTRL
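material = TRPC4beta/mu-opioid receptor HEK293 cell line | probe or stimulus = sequential submaximal and maximal DAMGO stimulation | compound dosing = one concentration per compound | measured by = Fluo4 Ca2+ flux fluorescence | evaluation = integrated fluorescence ratio relative to baseline, converted to per-well B score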
TRPC4 agonist = opens the mouse TRPC4 cation channel; Q9QUQ5; HEK293 TRPC4beta/mu-opioid, Fluo4 calcium fluorescence; hits give high values; B-score at 10 µM; actives 0.49% (n = 310,000); AID 2237;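 active = B-score above 5 SD of library B-scores, and initial fluorescence ratio not above library mean plus 5 SD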;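 also: positive B-score marks a calcium rise read as TRPC4 activation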
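Material: TRPC4beta and mu-opioid receptor HEK293 stable cells | Incubation: 45 min room-temperature Fluo4 loading, 110 s read | Detection: Kinetic Fluo4 calcium fluorescence | Measure: Integrated baseline-normalised fluorescence ratio, converted to per-well B score | Benchmarks: Low control buffer alone, high control maximal DAMGO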
TRPC4 potent = allosteric potentiators of mouse TRPC4 channel; B-score at 10 µM; actives 0.42% (n = 310,000); HEK293 TRPC4beta/mu-opioid, DAMGO EC20, Fluo-4 Ca2+ flux; hits give high values; Q9QUQ5;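 active = B-score of calcium response area above 5 SD of library B-scores, with initial fluorescence ratio within 5 SD of library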;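 also: B-score of integrated fluorescence ratio over time as area under calcium response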
TRPC6 inh = blocks the mouse TRPC6 cation channel; B-score at 10 µM; AID 2553; actives 1.1% (n = 310,000); Q61143; HEK293-TRPC6, membrane potential dye, ACh-evoked depolarization; hits give low values;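 active = B-score under library mean minus 3 SD, initial fluorescence not abnormally high, positive integrated signal ratio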;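 also: B-score derived from integrated fluorescence ratio over the kinetic read; more negative B-score means stronger inhibition of depolarization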
TRPC4 sel inh 2 = mouse TRPC4 off-target activity of TRPC6 inhibitors, second screen | shares compounds with TRPC6 inh | HEK293 TRPC4/MOR, membrane potential dye fluorescence; channel activated by saturating DAMGO dose | inhibition, % at 10 µM | actives 42% (n = 920) | AID 2776;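 active = compounds whose fluorescence signal differed from control wells by over 3 SD, either direction, in both duplicate plates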
TRPC4 spec = tests whether TRPC6 inhibitors also affect mouse TRPC4; shares compounds with TRPC6 inh; HEK293 TRPC4/mu-opioid, membrane potential fluorescence; activity change, negative = inhibition, % at 10 µM; actives 61% (n = 920);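 active = rise or fall in signal beyond 3 SD of buffer-only wells in both replicate plates, either sign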;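 also: integrated kinetic ratio of fluorescence range over baseline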
HEK293 MPD ctr 2-1 = second check of TRPC6 inhibitor effects in parental HEK293 cells | shares compounds with TRPC6 inh | parental HEK293 membrane potential dye fluorescence; maximal acetylcholine challenge after compound addition | signal change vs control, % at 10 µM | actives 31% (n = 920) | AID 2779;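 active = membrane potential signal moving either way by over 3 SD of the maximum-effect control, in both duplicate plates, meaning non-specific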
HEK293 MPD ctr-1 = parental HEK293 nonspecific activity of TRPC6 inhibitors; shares compounds with TRPC6 inh; parental HEK293 membrane potential dye fluorescence; membrane potential signal change, % at 10 µM; actives 60% (n = 920); AID 2780;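 active = membrane potential signal shifting up or down by more than 3 SD of buffer-only wells, on both duplicate plates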
HEK293 MPD ctr-2 = parental HEK293 nonspecific activity of TRPC6 modulators; shares compounds with TRPC6 inh; membrane potential dye fluorescence; actives 51% (n = 2,400); membrane potential signal change, % at 10 µM; AID 488924;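 active = membrane potential signal moves up or down beyond 5 SD from buffer-only wells, on both duplicate plates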
HEK293 MPD ctr 2-2 = second counter-screen for TRPC6 modulators: effect in parental HEK293 cells; shares compounds with TRPC6 inh; membrane potential dye fluorescence; after compound, maximal acetylcholine stimulation; inhibition, % at 10 µM; actives 14% (n = 2,400);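 active = membrane potential signal drops by more than 5 SD from the mean control signal, in both duplicate plates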;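 also: plate controls were acetylcholine ECmax control wells for no effect and buffer only wells for full effect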
TRPC4/MOR mod = selectivity of TRPC6 modulators against mouse TRPC4 | shares compounds with TRPC6 inh | HEK293 TRPC4/mu-opioid, membrane potential fluorescence | percent change from control (negative = decrease, positive = increase), % at 10 µM | actives 69% (n = 2,400) | AID 488927;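 active = membrane potential signal moved up or down beyond 5 SD of buffer control wells, in both duplicate plates, actives on both sides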;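 also: plate controls were assay buffer wells for no effect and DAMGO maximal-effect wells for full effect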
TRPC4 ctr inh 2 = second check of whether TRPC6 modulators also affect mouse TRPC4 | shares compounds with TRPC6 inh | HEK293 TRPC4/mu-opioid, membrane potential dye fluorescence; stimulated with maximal-effect DAMGO | inhibition, % at 10 µM | actives 55% (n = 2,400);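 active = drop in membrane potential signal beyond 5 SD of the control wells in both duplicate plates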;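 also: TRPC4 counter screen for TRPC6 hits run under conditions tuned for TRPC6 not TRPC4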
TRPC6 inh conf = confirmation of mouse TRPC6 inhibitors | AID 488960 | shares compounds with TRPC6 inh | HEK293-TRPC6, membrane potential dye, ACh-evoked depolarization | actives 43% (n = 3,300) | inhibition, % at 10 µM;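 active = fluorescence ratio falls more than 5 SD below the full-stimulation control mean, in both duplicate runs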;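 also: integrated fluorescence ratio of peak minus minimum over baseline after agonist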
TRPC6 act confirm = confirmation of mouse TRPC6 activators; AID 488961; shares compounds with TRPC6 inh; actives 11% (n = 2,800); HEK293-TRPC6 membrane potential dye fluorescence, FDSS; activation, % at 10 µM;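 active = ratio signal rise beyond 5 SD above unstimulated control wells' mean, seen in both duplicate runs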;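 also: plate controls were buffer EC0 wells for no effect and acetylcholine ECmax response for full effect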
* = called active by the depositor; i = inactive; / = no result shown.

SMILES	TRPC6 activator	TRPC4 block	TRPC4 agonist	TRPC4 potent	TRPC6 inh	HEK293 MPD ctr-2	HEK293 MPD ctr 2-2	TRPC4/MOR mod	TRPC4 ctr inh 2	TRPC6 inh conf	TRPC6 act confirm	others
CSc1nnc(CCNS(=O)(=O)c2ccc(Br)cc2)n1C	i	i	i	i	i	/	/	/	/	/	/
Cc1ccc(NC(=O)c2cccc(NC3=NC4CS(=O)(=O)CC4S3)c2)cc1 (stereo unspecified)	i	i	i	i	i	/	/	/	/	/	/
CCCc1cc(=O)oc2c(C)c(OCC(=O)Nc3cccnc3)ccc12	i	i	i	i	i	/	/	/	/	/	/
O=C(Nc1nc(-c2cccs2)cs1)c1ccc(Cl)cc1	i	i	i	i	i	/	/	/	/	/	/
Cn1c(CNc2nc3ccccc3n2CCN2CCCCC2)nc2ccccc21	i	i	i	i	-6.55*	i	i	i	72.5%*	44.0%*	i
CCOCCCNC(=S)Nc1ccc2nc(N3CCCC3)cc(C)c2c1	i	i	i	i	-5.63*	-138.5%*	i	-25.5%*	40.5%*	44.5%*	i
COC(=O)C1CCCN1C(=O)C12CC3CC(CC(C3)C1)C2 (stereo unspecified)	i	i	i	i	i	/	/	/	/	/	/
CCN(CC)CCNc1cc(C)c(C#N)c2nc3ccccc3n12	i	i	i	i	-10.9*	-411.0%*	96.5%*	-66.5%*	62.5%*	71.0%*	i
Cc1ccccc1N(C(=O)c1snc(C(N)=O)c1N)C(C(=O)NCc1ccccc1)c1ccc(O)cc1 (stereo unspecified)	i	i	i	i	i	/	/	/	/	/	/
CN(C)CCNC(=O)c1sc2nc(-c3ccccc3)cc(C(F)(F)F)c2c1N	15.7*	i	83*	i	i	311.5%*	i	57.0%*	45.0%*	/	143.5%*
CCc1cccc2c1Sc1ccccc1CC2N1CCNCC1 (stereo unspecified)	i	i	i	i	-5.52*	i	i	i	70.0%*	49.5%*	i
CCN(Cc1ccccc1)S(=O)(=O)c1ccc(C(=O)N(CCCN(C)C)c2nc3cc4c(cc3s2)OCCO4)cc1	i	i	i	i	i	/	/	/	/	/	/
O=C(Nc1ccc(O)cc1)/C(=C\C=C\c1ccccc1)NC(=O)c1ccccc1	i	i	i	i	-5.63*	i	i	i	37.0%*	i	i
COc1ccc(C(CCN2CCCC(C)C2)c2c(OC)cc(OC)c3c(-c4ccccc4)cc(=O)oc23)cc1 (stereo unspecified)	i	i	i	i	i	/	/	/	/	/	/
Cc1nnc(Cl)c2nn(-c3ccccc3)c(C)c12	i	i	i	i	i	/	/	/	/	/	/
O=C(Cn1[nH]c(=O)c2ccccc2c1=O)OCC(=O)N1CCc2ccccc2C1	i	i	i	i	-7.31*	/	/	/	/	i	/	TRPC4 sel inh 2=i;TRPC4 spec=7.2%*;HEK293 MPD ctr 2-1=i;HEK293 MPD ctr-1=4.2%*
Cc1cccc(CS(=O)(=O)Cc2ccc(C(=O)NC3CCCC3)o2)c1	i	i	i	i	i	/	/	/	/	/	/
COc1ccc(/C=C/CN2CCCC(CCC(=O)NCc3ccc(F)c(F)c3)C2)cc1 (stereo unspecified)	i	i	i	i	-7.37*	/	/	/	/	i	i	TRPC4 sel inh 2=48.0%*;TRPC4 spec=0.3%*;HEK293 MPD ctr 2-1=i;HEK293 MPD ctr-1=7.4%*
C[C@]12CCC(O)CC1=CCC1C2CC[C@]2(C)/C(=N\NC(N)=S)CCC12 (stereo partly specified)	i	i	i	i	i	/	/	/	/	/	/
COc1ccc(S(=O)(=O)N2CCCCCC2)cc1C(=O)NCCOc1ccc(C)cc1	i	i	i	i	-5.51*	172.0%*	i	27.0%*	i	i	/
COc1ccccc1CN1CCCC(CN(CCN(C)C)C(=O)c2ccc(C)cc2)C1 (stereo unspecified)	i	i	i	i	i	/	/	/	/	/	/
CN1C2CCC1CC(OC(c1ccccc1)c1ccccc1)C2 (stereo unspecified)	i	i	i	i	-7.06*	/	/	/	/	69.2%*	/	TRPC4 sel inh 2=68.0%*;TRPC4 spec=18.6%*;HEK293 MPD ctr 2-1=i;HEK293 MPD ctr-1=13.7%*
Cc1ncsc1C(=O)N1CCCC(C(=O)c2ccc3ccccc3c2)C1 (stereo unspecified)	i	i	i	i	i	/	/	/	/	/	/
COC1CCCN(Cc2cn(C)nc2-c2ccc(Oc3ccccc3)cc2)C1 (stereo unspecified)	i	i	i	i	i	/	/	/	/	/	/
CC(=O)NNS(=O)(=O)c1scc(S(=O)(=O)c2ccc(Cl)cc2)c1C	i	i	i	i	i	/	/	/	/	/	/
COc1ccccc1Nc1nc(N)nc(CSC(=S)N2CCCCC2)n1	11.5*	i	i	i	-9.54*	i	i	i	i	i	i
N=c1c(-c2nc3ccccc3[nH]2)cc(C(=O)c2cccs2)nn1-c1ccccc1	i	i	i	i	-7.67*	/	/	/	/	68.4%*	i	TRPC4 sel inh 2=58.5%*;TRPC4 spec=-14.0%*;HEK293 MPD ctr 2-1=i;HEK293 MPD ctr-1=-179.0%*
N=c1c2ccccc2nc2n1CCCCCCCCCCC2	i	i	i	i	-7.61*	/	/	/	/	i	/	TRPC4 sel inh 2=50.0%*;TRPC4 spec=17.1%*;HEK293 MPD ctr 2-1=253.5%*;HEK293 MPD ctr-1=18.3%*
O=C(NCCc1c[nH]c2ccccc12)OCCCCOC(=O)NCCc1c[nH]c2ccccc12	i	i	i	i	i	/	/	/	/	/	/
